Assay [1] has as its target T1, DNA topoisomerase 1 (Homo sapiens) (UniProt P11387).
T1 sequence (whole entry): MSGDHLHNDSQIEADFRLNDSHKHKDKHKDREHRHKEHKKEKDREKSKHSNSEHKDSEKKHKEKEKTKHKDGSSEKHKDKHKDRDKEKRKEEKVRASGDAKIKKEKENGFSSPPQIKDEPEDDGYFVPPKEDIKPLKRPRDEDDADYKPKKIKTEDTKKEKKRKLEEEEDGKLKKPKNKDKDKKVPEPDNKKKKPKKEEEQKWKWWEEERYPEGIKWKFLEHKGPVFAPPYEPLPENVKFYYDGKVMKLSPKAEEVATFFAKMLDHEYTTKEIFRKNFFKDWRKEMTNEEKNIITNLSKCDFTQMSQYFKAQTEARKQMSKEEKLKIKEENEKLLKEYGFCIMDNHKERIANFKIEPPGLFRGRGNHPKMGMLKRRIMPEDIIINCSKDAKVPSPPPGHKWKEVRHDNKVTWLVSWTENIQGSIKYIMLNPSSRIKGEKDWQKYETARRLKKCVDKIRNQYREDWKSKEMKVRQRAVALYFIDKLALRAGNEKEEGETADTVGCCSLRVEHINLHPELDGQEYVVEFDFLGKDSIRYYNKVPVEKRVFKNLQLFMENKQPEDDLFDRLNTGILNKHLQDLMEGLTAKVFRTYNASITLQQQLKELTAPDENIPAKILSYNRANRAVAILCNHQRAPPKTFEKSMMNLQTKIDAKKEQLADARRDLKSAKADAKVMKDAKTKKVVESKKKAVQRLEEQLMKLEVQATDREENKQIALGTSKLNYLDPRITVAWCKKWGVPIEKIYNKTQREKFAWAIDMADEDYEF
Description: Inhibition of human DNA topoisomerase-1 at 100 uM using supercoiled pBR322 DNA as substrate after 30 mins by ethidium bromide staining based agarose gel electrophoresis relative to control. Put shortly:
(§1)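 Recombinant human topo I, 1 unit (the amount that fully relaxes supercoiled pBR322), with 100 ng pBR322 DNA at 37 °C for 30 min in 10 mM Tris-HCl pH 7.9, 150 mM NaCl, 0.1% BSA. Compounds were screened at 100 µM, and those above 30% inhibition were retested at 20 µM. Products ran on 1% agarose at 15 V for 7 h in TAE with ethidium bromide staining. Mean ± S.D. from three experiments in triplicate.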

Assay [2] has as its target DNA topoisomerase 2-alpha (Homo sapiens) (UniProt P11388). Nature of the assay: Inhibition of human DNA topoisomerase-2alpha at 100 uM using supercoiled pBR322 DNA as substrate after 30 mins by ethidium bromide staining based agarose gel electrophoresis relative to control. Put shortly:
(§2)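 Human topo IIα, 1 unit set by full relaxation of pBR322, with 100 ng pBR322 for 30 min in 10 mM Tris-HCl pH 7.9, 50 mM NaCl, 5 mM MgCl2, 1 mM EDTA and BSA. Stop was with EDTA. Screening was at 100 µM, with retest at 20 µM if inhibition exceeded 30%. Gel was 1% agarose at 25 V for 4 h in TAE, stained with ethidium bromide. Mean ± S.D. from three experiments in triplicate.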

The target is the same in assay [3]. Nature of the assay: Inhibition of human DNA topoisomerase-2alpha at 20 uM using supercoiled pBR322 DNA as substrate after 30 mins by ethidium bromide staining based agarose gel electrophoresis relative to control. Put shortly:
as §2

A short description of assay [4]: Antiproliferative activity against human HCT15 cells after 72 hrs by CCK8 assay. It is filed as functional, cell-based. Conditions: HCT-15, 72 h. Put shortly: (§3)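 Cells seeded at 2–4 × 10^4 per well, grown overnight in medium with 10% FBS at 37 °C and 5% CO2. After 4 h FBS starvation they were exposed to graded compound concentrations for 72 h. CCK-8 was added for a further 4 h and absorbance read at 450 nm. IC50 came from a four-parameter logistic fit.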
Background: Tetrazolium dyes change colour on reduction, which living cells bring about.

The nature of assay [5]: Antiproliferative activity against human DU145 cells after 72 hrs by CCK8 assay. The class given is functional, cell-based. The note with it: DU-145, 72 h. Put shortly: as §3
Assay [6] in a line: Antiproliferative activity against human HeLa cells after 72 hrs by CCK8 assay. It is filed as functional, cell-based. The gist of the method:
as §3

The nature of assay [7]: Antiproliferative activity against human T47D cells after 72 hrs by CCK8 assay. It is filed as functional, cell-based. The gist of the method: as §3
In assay [8] the target is T1, DNA topoisomerase 1 (Homo sapiens). Description: Inhibition of human DNA topoisomerase-1 at 20 uM using supercoiled pBR322 DNA as substrate after 30 mins by ethidium bromide staining based agarose gel electrophoresis relative to control. Put shortly:
as §1

Each structure is given as a SMILES string.

Chain of DNA topoisomerase 2-alpha (Homo sapiens) (P11388 whole entry): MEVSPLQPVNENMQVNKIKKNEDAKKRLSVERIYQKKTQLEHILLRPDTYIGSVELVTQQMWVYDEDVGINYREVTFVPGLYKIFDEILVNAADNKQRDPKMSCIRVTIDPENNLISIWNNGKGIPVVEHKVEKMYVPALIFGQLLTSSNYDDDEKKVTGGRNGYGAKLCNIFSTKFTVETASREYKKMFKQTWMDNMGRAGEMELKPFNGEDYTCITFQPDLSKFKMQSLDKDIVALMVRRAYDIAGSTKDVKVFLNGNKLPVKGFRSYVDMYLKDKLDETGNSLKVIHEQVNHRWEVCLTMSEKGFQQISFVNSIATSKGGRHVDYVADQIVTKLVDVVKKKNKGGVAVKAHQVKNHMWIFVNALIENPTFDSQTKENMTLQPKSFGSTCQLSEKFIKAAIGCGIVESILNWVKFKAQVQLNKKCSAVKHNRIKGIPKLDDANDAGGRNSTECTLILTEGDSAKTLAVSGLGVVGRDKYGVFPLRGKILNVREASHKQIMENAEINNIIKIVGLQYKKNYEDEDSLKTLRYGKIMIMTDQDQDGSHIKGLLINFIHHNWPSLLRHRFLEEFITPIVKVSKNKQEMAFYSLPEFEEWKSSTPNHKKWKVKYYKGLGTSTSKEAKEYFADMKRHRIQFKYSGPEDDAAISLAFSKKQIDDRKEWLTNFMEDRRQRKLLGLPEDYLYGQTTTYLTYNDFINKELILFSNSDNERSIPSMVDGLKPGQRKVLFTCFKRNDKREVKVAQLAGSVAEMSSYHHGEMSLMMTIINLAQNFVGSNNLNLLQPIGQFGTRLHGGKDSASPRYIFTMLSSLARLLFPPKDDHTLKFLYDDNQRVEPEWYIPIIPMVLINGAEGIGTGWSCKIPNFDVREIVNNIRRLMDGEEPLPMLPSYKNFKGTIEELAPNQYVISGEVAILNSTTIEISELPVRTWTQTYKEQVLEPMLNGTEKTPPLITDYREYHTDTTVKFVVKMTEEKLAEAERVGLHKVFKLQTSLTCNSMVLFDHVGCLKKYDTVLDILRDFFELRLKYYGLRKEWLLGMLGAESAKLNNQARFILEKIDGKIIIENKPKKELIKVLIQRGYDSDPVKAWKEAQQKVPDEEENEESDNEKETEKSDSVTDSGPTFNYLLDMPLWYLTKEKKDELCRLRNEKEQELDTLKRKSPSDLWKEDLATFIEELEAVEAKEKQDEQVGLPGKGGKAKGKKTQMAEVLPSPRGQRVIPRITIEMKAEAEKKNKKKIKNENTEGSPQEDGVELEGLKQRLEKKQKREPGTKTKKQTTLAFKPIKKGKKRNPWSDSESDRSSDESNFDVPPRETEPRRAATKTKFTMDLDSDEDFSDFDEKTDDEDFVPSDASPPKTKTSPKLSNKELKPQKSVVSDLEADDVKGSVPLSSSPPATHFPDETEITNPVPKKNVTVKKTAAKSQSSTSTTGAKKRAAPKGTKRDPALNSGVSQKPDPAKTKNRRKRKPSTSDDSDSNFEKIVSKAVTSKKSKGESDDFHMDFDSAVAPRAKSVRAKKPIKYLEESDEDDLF

As to `c1ccc(-c2cc(-c3ccco3)nc3c2Cc2ccccc2-3)cc1`, the inhibition turned out to be 18.7% in assay [1], 41.3% in assay [2] and 5.7% in assay [3]. Besides, the IC50 in assay [4] is more than 50 µM; in assay [5] it was 7.74 µM; in assay [6] it was 16.6 µM.
As for `Oc1ccc(-c2cc(-c3ccccn3)nc3c2Cc2ccccc2-3)cc1`, the inhibition was found to be 0% in assay [1] and 14.8% in assay [2]. Further, the IC50 in assay [4], in assay [7], in assay [5] and in assay [6] was more than 50 µM in each case.
Take `Oc1ccccc1-c1cc(-c2cccnc2)nc2c1Cc1ccccc1-2`: the inhibition in assay [1] came out at 0%; in assay [2] it was 65.5%; in assay [3] it was 10.5%. The IC50 in assay [4] worked out at 3.52 µM; in assay [7] it was 5.15 µM; in assay [5], 7.46 µM; in assay [6] it was 7.8 µM.
As for `Oc1cccc(-c2cc(-c3ccco3)nc3c2Cc2ccccc2-3)c1`, the values for the inhibition in assay [1], in assay [2] and in assay [3] were 28.9%, 77.5% and 36.9%, respectively. In addition, the IC50 was determined as 1.58 µM in assay [4], 1.07 µM in assay [7], 3.75 µM in assay [5] and 6.27 µM in assay [6].
`Oc1cccc(-c2cc(-c3cccnc3)nc3c2Cc2ccccc2-3)c1`: the inhibition in assay [1] was determined as 1.5%; in assay [2], 18.5%. For the same molecule, the IC50 was determined as 1.87 µM in assay [4], 1.17 µM in assay [7], 2.8 µM in assay [5] and 5.19 µM in assay [6].
On to `Oc1ccccc1-c1cc(-c2ccsc2)nc2c1Cc1ccccc1-2`, for which the inhibition in assay [1] stood at 12.8%; in assay [2], 50.2%; in assay [3] it was 4.9%. Besides, the IC50 in assay [4], in assay [7], in assay [5] and in assay [6] was more than 50 µM throughout.
As for `Oc1ccc(-c2cc(-c3ccoc3)nc3c2Cc2ccccc2-3)cc1`, the inhibition in assay [1] was determined as 1.4%; in assay [2], 61.4%; in assay [3], 28%. Also, the IC50 in assay [4] was 1.83 µM; in assay [7] it was 2.6 µM; in assay [5] it was 6.01 µM; in assay [6] it was 5.21 µM.
Regarding `Oc1cccc(-c2cc(-c3ccsc3)nc3c2Cc2ccccc2-3)c1`, the inhibition worked out at 33.1% in assay [1], 0% in assay [8], 75.5% in assay [2] and 22% in assay [3]. The IC50 in assay [4] was found to be 2.49 µM; in assay [7] it was 1.52 µM; in assay [5], 3.12 µM; in assay [6] it was 1.74 µM.
Turning to `c1ccc(-c2cc(-c3ccncc3)nc3c2Cc2ccccc2-3)cc1`, the inhibition in assay [1] worked out at 0%; in assay [2], 2.3%. Also, the IC50 in assay [4] is 16.4 µM; in assay [7], more than 50 µM; in assay [5], more than 50 µM; in assay [6], more than 50 µM.
As to `Oc1cccc(-c2cc(-c3ccoc3)nc3c2Cc2ccccc2-3)c1`, the inhibition in assay [1] is 4.5%; in assay [2] it was 82.2%; in assay [3], 29.6%. The IC50 in assay [4] was 1.24 µM; in assay [7] it was 2.91 µM; in assay [5] it was 1.51 µM; in assay [6], 4.48 µM.
For `c1ccc(-c2cc(-c3ccccn3)nc3c2Cc2ccccc2-3)cc1`, the inhibition in assay [1] was found to be 12.3%; in assay [2], 0%.
Consider `Oc1ccccc1-c1cc(-c2ccncc2)nc2c1Cc1ccccc1-2`, for which the inhibition was determined as 0% in assay [1], 75.2% in assay [2] and 0.9% in assay [3]. Further, the IC50 in assay [4] stood at 2.18 µM; in assay [7] it was 2.44 µM; in assay [5] it was 4.7 µM; in assay [6], 5.78 µM.
Regarding `Oc1ccc(-c2cc(-c3ccsc3)nc3c2Cc2ccccc2-3)cc1`, the inhibition in assay [1] is 45.5%; in assay [8] it was 2.5%; in assay [2] it was 74.8%; in assay [3], 65.9%. The IC50 in assay [4] was determined as 2.45 µM; in assay [7] it was 4.52 µM; in assay [5], 3.35 µM; in assay [6], 4.9 µM.
Consider `Oc1ccccc1-c1cc(-c2ccoc2)nc2c1Cc1ccccc1-2`, for which the results for the inhibition in assay [1] and in assay [2] were 0.4% and 1.8%, respectively. Besides, the concentration for half-maximal inhibition (IC50) in assay [4], in assay [7], in assay [5] and in assay [6] was more than 50 µM in each case.
As to `Oc1cccc(-c2cc(-c3ccccn3)nc3c2Cc2ccccc2-3)c1`, the inhibition in assay [1] turned out to be 2.4%; in assay [2], 3.5%. For the same molecule, the IC50 in assay [4], in assay [7], in assay [5] and in assay [6] was more than 50 µM each time.
On to `Oc1ccccc1-c1cc(-c2ccccn2)nc2c1Cc1ccccc1-2`, for which the inhibition in assay [1] was 0.5%; in assay [2], 15.2%. The IC50 is more than 50 µM in assay [4], 29.6 µM in assay [7], more than 50 µM in assay [5] and more than 50 µM in assay [6].
`Oc1ccccc1-c1cc(-c2ccco2)nc2c1Cc1ccccc1-2`: the inhibition in assay [1] turned out to be 62.4%; in assay [8], 27.1%; in assay [2], 58.7%; in assay [3], 20%. Also, the IC50 in assay [4], in assay [7], in assay [5] and in assay [6] was more than 50 µM in each case.
As to `c1ccc(-c2cc(-c3ccoc3)nc3c2Cc2ccccc2-3)cc1`, the results for the inhibition in assay [1] and in assay [2] were 6.4% and 3.9%, respectively. For the same molecule, the IC50 in assay [4] was 7.05 µM; in assay [7], 17.4 µM; in assay [5], 1.09 µM; in assay [6] it was 10.8 µM.
For `Oc1ccc(-c2cc(-c3ccncc3)nc3c2Cc2ccccc2-3)cc1`, the results for the inhibition in assay [1] and in assay [2] were 0% and 1.14%, respectively. Further, the IC50 in assay [4], in assay [7], in assay [5] and in assay [6] was more than 50 µM each time.
For the molecule `Oc1cccc(-c2cc(-c3ccncc3)nc3c2Cc2ccccc2-3)c1`, the inhibition stood at 1.3% in assay [1] and 49.5% in assay [2]. The IC50 in assay [4] turned out to be 1.94 µM; in assay [7] it was 1.05 µM; in assay [5], 4.36 µM; in assay [6] it was 2.41 µM.
Take `Oc1ccc(-c2cc(-c3cccnc3)nc3c2Cc2ccccc2-3)cc1`: the inhibition in assay [1] was determined as 0%; in assay [2], 4%. Besides, the IC50 in assay [4], in assay [7], in assay [5] and in assay [6] was more than 50 µM throughout.
`c1ccc(-c2cc(-c3ccsc3)nc3c2Cc2ccccc2-3)cc1`: the inhibition in assay [1] stood at 72.5%; in assay [8] it was 0%; in assay [2], 0.5%. Besides, the IC50 in assay [4], in assay [5] and in assay [6] was more than 50 µM throughout.
As to `c1ccc(-c2cc(-c3cccs3)nc3c2Cc2ccccc2-3)cc1`, the figures for the inhibition in assay [1], in assay [8] and in assay [2] were 56%, 0% and 5.8%, respectively. Further, the IC50 in assay [4], in assay [5] and in assay [6] was more than 50 µM each time.

As a reminder, the inhibition is how much of the control response was suppressed. A lower inhibition goes with a weak effect. The IC50 is the point on the concentration scale where inhibition reaches its midpoint.
